# Screening data deposited in PubChem BioAssay by SRMLSC.
# PTEN del growth: PTEN-deleted cell growth suppression | HCT116 PTEN-null viability, CellTiter-Glo, 60 h; active compounds read low | viability, % at 10 µM | 1.2% of 140,000 active | AID 827;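 active = viability at or below a set limit, 4 SD under the median of all tested compounds, cut at about 3.7% in these data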;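 also: PTEN knockout HCT116 line with beta catenin targeted HCT116 as companion control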
# H69AR growth 86K: blocks growth of human H69AR lung tumor cells; H69AR lung tumor viability, ATP luminescence, 72 h; active compounds read low; viability, % at 10 µM; 6% of 85,000 active;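 active = viability at or below 40%; inactive = viability above 40%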;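 also: multidrug resistant small cell line overexpressing MRP-1 efflux transporter; 100% = mean luminescence of untreated control wells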
# Lung fibro prol: blocks proliferation of human lung fibroblasts; LL 47 human lung fibroblast viability, ATP luminescence; active compounds read low; viability, % at 10 µM; 1.1% of 85,000 active; AID 719;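 active = viability at or below 50% in the single dose screen; inactive = viability above 50%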;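 also: compound exposure lasted 72 h before the ATP readout; 100% = median luminescence of untreated cell-only wells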
#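 Signal: luminescent ATP detection, CellTiter-Glo; assay system: LL 47 human lung fibroblasts; input: 1,150 cells/well; incubation: overnight cell rest, 72 h compound treatment at 37 °C; measure: % viability versus median cells-only luminescence; medium: IMEM growth medium with 15% fetal bovine serum; dosing: compound addition at 0.1% DMSO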
# HUVEC inhibit: human endothelial cell proliferation inhibition; AID 648; HUVEC proliferation, CellTiter-Glo luminescence, 72 h; active compounds read low; viability, % at 10 µM (by protocol); 1.1% of 86,000 active;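 active = viability at or below 30%; inactive = viability above 30%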;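 also: 100% = median luminescence of DMSO-only cell control wells on each plate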
# bCat KO growth: beta-catenin-lacking colon tumor cell growth suppression; HCT116 beta-catenin knockout viability, CellTiter-Glo, 60 h; active compounds read low; viability, % at 10 µM; 1.5% of 140,000 active; AID 818;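 active = viability at or under a set limit, the compound median less 4 SD, cut at about 6% in these data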;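 also: 0% = Hyamine 1622 control at 20 µM and 100% = untreated cell control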
# The depositor's hits bear a star; . = no result given. This excerpt belongs to a sample that is enriched for hits.
SMILES,PTEN del growth,H69AR growth 86K,Lung fibro prol,HUVEC inhibit,bCat KO growth
Cc1ccccc1NS(=O)(=O)c1ccc(OCC(=O)N2CCCCC2)cc1,101,93,105,98,93
CCOc1ccc(C2NC(=O)c3sc(=S)n(-c4ccccc4)c3N2)cc1 (centres undefined),99,.,.,.,103
CCc1ccc(N2CC(C(=O)OCC(=O)Nc3cc(C)on3)CC2=O)cc1 (centres undefined),106,37*,.,104,107
Cc1ccc(-c2nc3cc(Cl)ccc3o2)cc1,92,54,98,88,94
OC1CCCN(Cc2ccc3ccc4cccc5ccc2c3c45)C1 (centres undefined),2.2*,45,49*,2.4*,1.3*
Cc1cc(Nc2ccccc2)nn1C(=O)c1ccc(Br)cc1,102,29*,97,69,99
CC(C)CNC(=O)CSc1nc(-c2cccs2)cc(C(F)(F)F)n1,91,95,101,100,86
Cc1cc(C)cc(NC(=O)C2CCCN2/C=C/C(=O)C(F)(F)F)c1 (centres undefined),90,.,.,.,85
COc1ccccc1/C=C(/C(=O)OCC(=O)Nc1cc(C)ccc1C)c1ccccc1,78,.,.,.,76
CCOC(=O)c1sc(SCC(=O)Nc2ccc(N(C)C)cc2)nc1N,92,58,36*,81,95
CC1=CC(C)(C)N(S(=O)(=O)c2ccc(C)cc2)c2cc(C)ccc21,14,35*,52,44,11
COc1cccc(C(=O)Nc2cccc(-c3nnc(-c4ccccc4)o3)c2)c1,.,17*,.,55,.
CCOc1nc(Nc2ccc(OC)c(Cl)c2)nc(OCC)n1,84,36*,92,90,91
CCCCNC(=O)c1cc2c(-c3ccc(Cl)cc3)nn(C)c2s1,91,36*,62,75,91
Cc1ccc(C(=O)Nc2ccccc2C(=O)NC(CC(=O)O)C(=O)O)cc1 (centres undefined),99,88,99,104,86
O=C(Nc1ccc(Cl)c(Cl)c1)c1cccc(S(=O)(=O)NCc2cccnc2)c1,16,.,.,.,15
CCc1cc2c(=O)c(-c3nc4ccccc4n3C)c(C)oc2c(CN2CCN(C)CC2)c1O,93,.,.,.,84
O=C(NC(NC(=S)Nc1ccc(Cl)cc1Cl)C(Cl)(Cl)Cl)c1cccc([N+](=O)[O-])c1 (centres undefined),3.3*,.,.,.,4.1*
COc1cc(/C=C/C(=O)c2cccc([N+](=O)[O-])c2)cc(OC)c1OC,1.4*,.,.,.,2.1*
O=C(Cn1sc2ccccc2c1=O)NC12CC3CC(CC(C3)C1)C2,1.1*,.,.,.,0.7*
CCOc1ccc(-n2nc3ccc(NC(=O)c4ccc5c(c4)OCCO5)cc3n2)cc1,80,13*,28*,41,87
CN1CCN(CCCNC(=O)c2cc3c(-c4ccc(Cl)cc4)nn(C)c3s2)CC1,1.7*,4.5*,14*,1.9*,1.5*
COc1ccc2c(c1)-c1c(sn(-c3ccc(OC)c(OC)c3)c1=S)C(C)(C)N2,54,.,.,.,52
COc1ccc(-c2oc3ncn(CCN4CCOCC4)c(=N)c3c2-c2ccc(OC)cc2)cc1,27,16*,85,65,32
Cc1ccnc(NS(=O)(=O)c2ccc(NC(=O)c3ccc(S(=O)(=O)N4CC(C)OC(C)C4)cc3)cc2)n1 (centres undefined),98,.,.,.,101
SMILES,PTEN del growth,H69AR growth 86K,Lung fibro prol,HUVEC inhibit,bCat KO growth
C=CCOc1c(Br)cc(/C=N/O)cc1OCC,75,.,.,.,74
Cc1ccc(C(O)(C(=O)NN(C(=O)c2ccccc2)c2ccccc2)c2ccc(C)cc2)cc1,53,.,.,.,69
CCOC(=O)c1[nH]c(COC(=O)c2ccccc2NC(=O)c2ccco2)c(C(=O)OCC)c1C,92,8.5*,95,82,89
COc1ccc(CCN(C)CCCC(C#N)(c2ccc(OC)c(OC)c2)C(C)C)cc1OC (centres undefined),79,.,91,94,83
Oc1ccc(CN2CCCCC2)c2cccnc12,1.2*,0.7*,3.1*,63,2.3*
COc1cc(OC)cc(C(=O)NCCCN2CCN(CCCNC(=O)c3cc(OC)cc(OC)c3)CC2)c1,86,.,.,.,74
Nc1ccc(-c2nc3c(Cl)cc(N)cc3[nH]2)cc1,90,31*,96,110,88
O=C(CSCc1ccc(Cl)cc1)NCc1ccccn1,107,.,.,.,96
O=C(NCCc1ccccn1)c1cc(-c2cccc3ccccc23)nc2ccccc12,77,.,.,.,87
CCOC(=O)/C=C(\C)Sc1cc(=O)oc2ccccc12,7,13*,86,49,10
COc1ccc(COc2ccccc2C(=O)NCc2ccccc2)cc1F,69,.,.,.,67
Cc1cc(N2CCC3(CC2)OCCO3)n2nc(C)c(-c3ccc(Cl)cc3)c2n1,.,37*,84,91,.
S=C(NCCN1CCOCC1)Nc1ccccc1Cl,78,.,.,.,76
Cc1csc(NC(=O)c2c(O)c3cccc4c3n(c2=O)CCC4)n1,.,36*,96,128,.
Cn1cc([N+](=O)[O-])c(C(=O)Nc2ccc(C(=O)N3CCCCC3)cc2)n1,3.5*,.,.,.,4.1*
CCOC(=O)/C(C#N)=C\C1=C(N2CCCC2)CC(C)(CC)OC1 (centres undefined),97,36*,113,88,93
Cc1ccc(N(Cc2cc3cc(C)ccc3[nH]c2=O)S(=O)(=O)c2ccccc2)cc1,75,.,.,.,66
CCCC/C(C)=N/NC(=O)c1cn(-c2ccccc2)nc1-c1ccccc1,88,.,.,.,87
COc1ccc2c(c1)CCc1sc(NC(=O)c3ccco3)nc1-2,92,77,117,98,86
COc1cc(CN2CCN(c3cccc(Cl)c3)CC2)cc(OC)c1OC,27,26*,66,59,32
Cn1c(=O)c2c(nc(SCCCC#N)n2Cc2c(F)cccc2Cl)n(C)c1=O,84,51,95,90,85
CCCC1CCC(C(=O)Nn2c(C)nc3ccccc3c2=O)CC1 (centres undefined),89,94,95,92,93
COc1ccc2c(c1)CCc1c(C(=O)NCCCn3ccnc3)noc1-2,92,1.5*,107,93,82
O=C(O)c1cccc2cccnc12,102,92,97,112,94
CCN(CC)S(=O)(=O)c1ccc(N2CCOCC2)c(NC(=O)Cc2cccc3ccccc23)c1,90,.,.,.,88
COc1ccc(N2C(=O)/C(=C/c3ccc([N+](=O)[O-])cc3)C=C2c2ccccc2)cc1,47,21*,61,56,38
CN(C)CC/C=C1/c2ccccc2Sc2c(O)cc(Cl)cc21,20,6.3*,54,50,14
